Sampled rows, rich in hits. Any-hit rate of the full collection: about 3.5%.
MrgX1 antag = antagonists of human MrgX1 receptor, primary screen, HEK293 cells, Fluo-4 calcium flux; Mas-related G-protein coupled receptor member X1 (Homo sapiens), Q96LB2; BAM8-22 antagonism; stronger effect = lower value; B-score at 10 µM; 1.3% of 310,000 active;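 active = calcium-response B-score plate-corrected more than 3 library SD below zero, starting fluorescence within 5 deviations, no agonist response on first addition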;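 also: peak minus trough fluorescence over baseline after final BAM8-22 challenge near maximal dose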
Target sequence (Q96LB2 whole entry, looked up): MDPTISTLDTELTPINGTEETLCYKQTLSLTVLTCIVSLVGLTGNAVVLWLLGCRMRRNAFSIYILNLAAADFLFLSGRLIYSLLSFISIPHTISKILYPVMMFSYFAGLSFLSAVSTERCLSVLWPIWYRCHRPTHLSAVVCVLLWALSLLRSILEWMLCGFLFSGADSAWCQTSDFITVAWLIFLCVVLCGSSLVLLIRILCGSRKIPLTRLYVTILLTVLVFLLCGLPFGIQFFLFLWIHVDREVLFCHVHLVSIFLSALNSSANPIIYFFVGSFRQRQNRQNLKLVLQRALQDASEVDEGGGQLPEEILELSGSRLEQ
MrgX1 allo act = positive allosteric modulators of MrgX1, primary screen, HEK293 cells, Fluo-4 calcium flux; B-score at 10 µM; Mas-related G-protein coupled receptor member X1 (Homo sapiens), Q96LB2; FDSS; stronger effect = higher value; 0.63% of 310,000 active;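 active = plate-corrected calcium response at least 3 library SD above typical, normal starting fluorescence, not activating the receptor alone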;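 also: compound read alongside a low EC10 to EC30 dose of BAM8-22 agonist; peak minus trough fluorescence over baseline measured at the second addition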
MrgX1 ag = agonists of human MrgX1 receptor, primary screen, HEK293 cells, Fluo-4 calcium flux. Mas-related G-protein coupled receptor member X1 (Homo sapiens), Q96LB2. Fluo-4 calcium fluorescence, agonist mode; stronger effect = higher value. B-score at 10 µM. 0.44% of 310,000 active;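 active = calcium response B-score plate-corrected fluorescence ratio at least 3 library SD, with starting fluorescence B-score inside 5 SD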
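Test system: HEK293 cells stably expressing human MrgX1 receptor; amount: 15,000 cells per well; doses: compound delivered in addition one of three; times: overnight plating before 1 h dye loading; detection: Fluo-4 NW calcium-flux fluorescence, kinetic read; read-out basis: B-scored fluorescence response ratio; controls: positive and negative controls per plate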
RGS4 inh = RGS4 inhibitors, primary screen, cell-based, HEK293 M3R inducible RGS4, calcium flux; Fluo-4 calcium flux; stronger effect = higher value; triggered by carbachol at its EC20; B-score at 10 µM; 0.45% of 310,000 active;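 active = B-score, a plate-corrected calcium signal, over three deviations above library mean, with baseline fluorescence within five deviations of library mean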;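 also: RGS4 expression induced by doxycycline in cells with stable M3 receptor; B-score is computed from the integrated fluorescence ratio over baseline after carbachol; higher B-score means a larger calcium signal and so more RGS4 inhibition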
Target sequence (P49798 whole entry, looked up): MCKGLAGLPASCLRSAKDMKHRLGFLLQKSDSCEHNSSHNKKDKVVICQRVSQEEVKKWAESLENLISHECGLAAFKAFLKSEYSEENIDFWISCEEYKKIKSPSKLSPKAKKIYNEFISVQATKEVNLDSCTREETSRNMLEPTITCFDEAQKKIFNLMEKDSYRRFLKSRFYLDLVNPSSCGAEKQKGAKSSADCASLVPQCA
RGS4 act = RGS4 potentiators or activators, primary screen, cell-based, HEK293 M3R inducible RGS4, calcium flux | carbachol calcium flux Fluo4; stronger effect = lower value | B-score at 10 µM | 0.92% of 310,000 active | AID 463111, 2010;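 active = B-score of the integrated calcium signal more than 4 SD below the library mean, with starting fluorescence not abnormally high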;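 also: negative B-score means reduced calcium response which marks RGS4 activation or potentiation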
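Material: M3R-expressing HEK293 line, RGS4 induced by doxycycline | Schedule: Overnight RGS4 induction, 30 min dye load 37 °C, 20 min compound RT | Measured by: Fluo4 fluorescence kinetic imaging of calcium | Read-out: Integrated calcium ratio converted to B score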
An asterisk follows results filed as active; i = inactive; nt = no result shown.

SMILES	MrgX1 antag	MrgX1 allo act	MrgX1 ag	RGS4 inh	RGS4 act
Cc1nc(NCCc2ccccc2)c(C#N)c(C)c1[N+](=O)[O-]	i	i	i	i	i
COc1ccc(NC(=O)c2ccc3c(c2)NC(=O)CO3)cc1OC	i	i	i	i	i
CCCCN(CC)CCCNC(=O)C1CCN(c2ncnc3c2sc2cccc(F)c23)CC1	i	i	i	i	-7.07*
O=[N+]([O-])c1ccc(N/N=C/c2ccccc2O)cc1	-4.89*	i	i	i	i
COCCn1c(C)cc(C(=O)COC(=O)CNC(=O)c2ccccc2)c1C	-5.02*	i	i	i	i
O=C(NCCCC(NC(=O)OCc1ccccc1)C(=O)O)OCc1ccccc1 (stereo unspecified)	i	i	i	i	i
COc1ccc2c(c1)C(=O)N(c1ccc(C)cc1)C(=O)C2	-4.81*	i	i	i	i
CCN(CC(=O)Nc1ccc(NC(C)=O)cc1)C(=O)C1COc2ccccc2O1 (stereo unspecified)	i	i	i	i	i
Cc1ccc(-n2cc(-c3ccccc3)c3c(N4CCN(C)CC4)ncnc32)cc1	i	i	i	i	i
COc1ccc(C(=O)NC(=S)NNC(=O)c2cccc(C)c2)cc1	i	i	102*	i	-8.39*
CC(NC(=O)c1ccco1)c1nc(-c2ccccc2)no1 (stereo unspecified)	i	i	i	i	i
CCOC(=O)Cn1nc(NC(=O)c2ccc3c(c2)OCO3)cc1C	i	i	i	i	i
Cc1ccc(-c2nc3ccc(Cl)cc3c(=O)n2O)cc1	i	i	36.9*	i	i
COc1ccc(OC)c(/C=C2\SC(=S)N(C(C(=O)O)c3ccccc3)C2=O)c1 (stereo unspecified)	i	i	53.3*	i	i
CCSC1(SCC)N=C(N)C2(C#N)C(c3ccc(F)cc3)C12C#N (stereo unspecified)	i	i	29.2*	i	i
CCOc1nc(NCCN2CCOCC2)nc(Nc2ccc([N+](=O)[O-])cc2)n1	i	i	i	i	i
CCOCCCNC(=O)c1ccc(OC)c(OC2CCN(C(C)C)CC2)c1	i	i	i	i	i
Cc1ccc(NC(=O)CN(C)C(=O)COC(=O)CNS(=O)(=O)c2ccc(Br)cc2Cl)cc1	i	i	58.7*	i	i
Clc1ccc(CSc2cc3c(nn2)-c2ccccc2CC3)cc1Cl	i	i	i	i	-8.07*
CN1CCCN(C(=O)c2cc(-c3cccc4ccccc34)nc3ccccc23)CC1	i	i	34.6*	i	i
N#C/C(=C\c1ccc(Cl)cc1)c1nc(-c2ccco2)cs1	-6.19*	i	i	i	i
O=C1[C@H]2[C@@H](c3ccc(F)cc3)N3C(=O)N(c4cccc(F)c4)C(=O)[C@@]3(Cc3ccc(Cl)cc3)[C@H]2C(=O)N1C1CCCCC1	i	i	i	i	i
O=C(Nc1ccc2[nH]ccc2c1)c1ccc(F)cc1	i	i	i	i	i
CN(C)/C=C(\C#N)c1nc2ccccc2[nH]1	i	i	i	i	i
O=C1c2ccccc2NC(c2cccc([N+](=O)[O-])c2)N1CCc1ccccc1 (stereo unspecified)	i	15.4*	i	i	i
SMILES	MrgX1 antag	MrgX1 allo act	MrgX1 ag	RGS4 inh	RGS4 act
Cc1ccc(CNc2nc3ccccc3n2C)o1	i	i	i	i	i
CCOC(=O)c1cc(N)cc([N+](=O)[O-])c1	i	i	i	i	i
COc1ccc2oc(=N)c(C(=O)Nc3ccc(Cl)cc3)cc2c1	i	i	i	i	i
Cc1cc(C=C2C(=O)c3ccccc3C2=O)c(C)n1-c1ccccc1	i	8.53*	i	i	i
CCN1CCc2c(sc(NC(=O)c3ccc(S(=O)(=O)N(C)c4ccccc4)cc3)c2C(=O)NC)C1	i	i	59.1*	i	-7.47*
CSc1cc(-c2ccccc2)n(C)c(=O)c1C#N	i	i	i	i	i
Cc1ccc(OCC(=O)NNC(=S)NC(=O)c2ccc(Br)o2)c(C)c1	i	10.2*	i	i	-10.7*
CC1=CC(C)(C)N2C(=O)C3(C(C#N)=C(N)OC4=C3C(=O)CC(C)(C)C4)c3cccc1c32 (stereo unspecified)	nt	nt	nt	i	i
COc1ccc(CNC(=O)C(=O)NCC2OCCN2S(=O)(=O)c2ccc(OC)cc2)cc1 (stereo unspecified)	i	i	i	i	i
O=C(N/N=C/c1ccccn1)c1cc(Br)ccc1O	i	i	26.9*	i	i
CCN(CC)CCC(=O)Nc1cccc2c1C(=O)c1ccccc1C2=O	i	i	i	i	i
O=C(NCc1ccncc1)/C(=N/O)c1ccccc1	-5.74*	i	i	i	i
O=C(O)c1ccccc1-c1ccc(/C=C2\SC(=O)N(c3ccccc3)C2=O)o1	i	i	i	i	i
Cc1nn(C(C)C(=O)NC(C)CCc2ccccc2)c(=O)c2cc3occc3n12 (stereo unspecified)	-7.6*	i	i	i	i
COc1cc(/C=C/C(=O)NC(=O)c2ccccc2O)ccc1O	i	12.4*	i	i	i
Cc1cccc(-c2nnc(NC(=O)c3ccco3)s2)c1	i	i	i	i	i
O=S(=O)(CCSc1nc2ccccc2s1)c1nc2ccccc2s1	i	i	i	i	-7.43*
O=c1[nH]c2cc3c(cc2cc1CN(Cc1ccccc1)Cc1nnnn1Cc1ccco1)OCCO3	nt	nt	nt	i	i
COc1cccc(OCCCCN2CCCCC2)c1	i	i	i	i	i
Cc1ccc2c(c1)C1(C)C(C(C)(C)N2C=O)C1(Cl)Cl (stereo unspecified)	i	13.3*	i	i	i
C#CCOCCOCCOCCNc1nc(N2CCN(C(=O)CCCCCCCCCCNC(=O)[C@H](CCCCN)n3cc(CCO)nn3)CC2)nc(N2CCN(C(=O)CCCCCCCCCCNC(=O)[C@H](CCCN=C(N)N)n3cc(C[C@@H](C)CC)nn3)CC2)n1	i	i	153*	nt	nt
C[C@H]1[C@H](C)CC[C@]2(C(=O)O)CC[C@]3(C)C(=CC[C@@H]4[C@@]5(C)C[C@@H](O)[C@H](O)C(C)(C)[C@@H]5CC[C@]43C)[C@H]12	i	i	i	i	-7.62*

Screening data: PubChem BioAssay, Johns Hopkins Ion Channel Center
